Laboratory results taken from ChEMBL document CHEMBL1157237, “Methanolysis products of disorazole A1” (J Nat Prod, 2006).
pIC50: −log10 of the molar value.

Columns and labels:
Format in all cases: functional, cell-based
MCF7 = assay: Antiproliferative activity against human MCF7 cells after 72 hrs by celltitre assay; conditions: MCF7, 72 h
Method in brief: (§1)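 Cells grown in RPMI 1640 with 10% FBS at 37 °C under 5% CO2, seeded in duplicate at about 5000 cells/well and left 24 h. Compounds then added as 10-fold serial dilutions for 72 h. Viability read by CellTiter-Glo luminescence. IC50 taken as the concentration giving 50% inhibition of cell growth.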

[1] = Antiproliferative activity against human multidrug-resistant P-glycoprotein expressing NCI/ADR cells after 72 hrs by celltitre assay; conditions: NCI/ADR-RES; method in brief: as §1
A549 = assay: Antiproliferative activity against human A549 cells after 72 hrs by celltitre assay; conditions: A549, 72 h; method in brief: as §1
CCRF-CEM [2] = assay: Antiproliferative activity against human multidrug-resistant P-glycoprotein expressing CCRF-CEM/PTX cells after 72 hrs by celltitre assay
Method in brief: (§2)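 Cultured in RPMI 1640 with 5% FBS at 37 °C and 5% CO2. Seeded in duplicate at about 5000 cells/well and incubated 24 h before 10-fold serial compound dilutions were added for 72 h. Viability measured by CellTiter-Glo luminescence. IC50 = concentration inhibiting growth by 50%.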

CCRF-CEM [3] = assay: Antiproliferative activity against human CCRF-CEM cells after 72 hrs by celltitre assay; method in brief: as §2

| pIC50 (MCF7) | pIC50 (A549) | pIC50 (CCRF-CEM [2]) | pIC50 (CCRF-CEM [3]) | Compound | pIC50 [1] |
| --- | --- | --- | --- | --- | --- |
| 9.62 | 9.60 | 9.62 | 9.96 | C/C=C/[C@H](O)C(C)(C)[C@@H]1C\C=C/C=C\C=C\[C@H](OC)Cc2nc(co2)C(=O)O[C@H](C(C)(C)[C@@H](O)/C=C/C)C/C=C\[C@@H](O)C(OC)/C=C/C=C\c2nc(co2)C(=O)O1 (stereo not given in full) | 8.55 |
| 9.21 | 9.14 | 8.89 | 9.48 | C/C=C/[C@H](O)C(C)(C)[C@@H]1C\C=C/C=C\C=C\[C@H](OC)Cc2nc(co2)C(=O)O[C@H](C(C)(C)[C@@H](O)/C=C/C)C/C=C\[C@@H](O)/C=C/C(OC)/C=C\c2nc(co2)C(=O)O1 (stereo not given in full) | 7.55 |

| Compound | pIC50 (MCF7) | pIC50 (A549) | pIC50 (CCRF-CEM [2]) | pIC50 (CCRF-CEM [3]) | pIC50 [1] |
| --- | --- | --- | --- | --- | --- |
| C/C=C/[C@H](O)C(C)(C)[C@@H]1C\C=C/C=C\C=C\[C@H](OC)Cc2nc(co2)C(=O)O[C@H](C(C)(C)[C@@H](O)/C=C/C)C/C=C\[C@H]2O[C@H]2/C=C/C=C\c2nc(co2)C(=O)O1 [DISORAZOLE A1] | 9.60 | 9.51 | 10.18 | 10.15 | 9.28 |
